# Calls of active or inactive are those of the source. The calls are words filed in the database; no cut-off is given here.
# Columns and labels:
# Assay type in all cases: functional, cell-based
# HeLa [1] = assay: Inhibition of mitosis in human HeLa cells by imaging analysis
# In short: (§1)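 HeLa cells (2,000 per well, DMEM with 10% FBS) were plated overnight, then treated with compound at 10 μM final for 20 h at 37 °C, in duplicate. Cells were pulsed 40 min with 500 nM EdU and fixed in 3.7% paraformaldehyde. Replication was read by rhodamine-azide click labelling, mitosis by anti-phosphohistone H3 Ser10/Cy5, and DNA by Hoechst. Automated 10× imaging scored ≥500 cells per well.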
# HeLa [2] = assay: Cytotoxicity against human HeLa cells assessed as inhibition of DNA replication by imaging analysis; in short: as §1
# HeLa [3] = assay: Induction of cell cycle arrest in human HeLa cells assessed as accumulation at G1 arrest at 10 uM after 20 hrs by Hoescht 33342 staining
# In short: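 HeLa cells plated at 2,000 per well in DMEM with 10% FBS and penicillin/streptomycin, grown overnight, then treated at a final 10 μM (diluted from 10 mM DMSO stock) for 20 h at 37 °C in duplicate. Pulsed 40 min with 500 nM EdU, fixed in 3.7% paraformaldehyde, stained with Hoechst 33342, anti-phosphoH3 Ser10 and rhodamine-azide. Imaged by automated microscopy at 10×; ≥500 cells scored per well.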
SMILES,inhibition (HeLa [1]),inhibition (HeLa [2]),Activity (HeLa [3])
C[C@]12C=CC(=O)C=C1CC[C@H]1[C@@H]3C[C@@H](O)[C@](O)(C(=O)CO)[C@@]3(C)C[C@H](O)[C@@]12F,Active,Active,
CC(=O)[C@H]1CC[C@H]2[C@@H]3CCC4=CC(=O)CC[C@]4(C)[C@H]3CC[C@]12C,Active,Active,
CCC(=O)O[C@]1(C(=O)CCl)[C@@H](C)C[C@H]2[C@@H]3CCC4=CC(=O)C=C[C@]4(C)[C@@]3(F)[C@@H](O)C[C@@]21C,Active,Active,
C[C@@H]1C[C@@H]([C@H](O)CC2CC(=O)NC(=O)C2)C(=O)[C@@H](C)C1,Active,Active,
C[C@@H]1C[C@H]2[C@@H]3CCC4=CC(=O)C=C[C@]4(C)[C@@]3(F)[C@@H](O)C[C@]2(C)[C@@]1(O)C(=O)CO,Active,Active,
CCCCCC[C@H]1CC[C@@](O)([C@@](C)(O)C(=O)N[C@@H]2C(=O)N3NCCC[C@@H]3C(=O)N(O)[C@@H](COC)C(=O)NCC(=O)N3NCCC[C@H]3C(=O)N(O)[C@H](C)C(=O)O[C@H]2C)OC1C (some centres undefined),,,Active
C[C@H]1O[C@@H](O[C@H]2[C@@H](O)C[C@H](O[C@H]3[C@@H](O)C[C@H](O[C@H]4CC[C@@]5(C)[C@H](CC[C@@H]6[C@@H]5C[C@@H](O)[C@]5(C)[C@@H](C7=CC(=O)OC7)CC[C@]65O)C4)O[C@@H]3C)O[C@@H]2C)C[C@H](O)[C@@H]1O,Active,Active,
CC(C)[C@H]1CC[C@@](O)(CCl)[C@H]2C(=O)OCC(C(=O)O)=C[C@H]12,,,Active
COC[C@H]1C(=O)NCC(=O)N2NCCC[C@H]2C(=O)N(O)[C@H](C)C(=O)O[C@@H](C(C)C)[C@H](NC(=O)[C@](C)(O)[C@]2(O)CC[C@@H](CC(C)C)[C@H](C)O2)C(=O)N2NCCC[C@@H]2C(=O)N1O,,,Active
C#C[C@]1(O)CC[C@H]2[C@@H]3CCC4=Cc5oncc5C[C@]4(C)[C@H]3CC[C@@]21C,Active,Active,
CC1=C2O[C@]3(O)C=C2C(=C(O)C1=O)[C@@H]1O[C@H](CC[C@H](C)/C=C(\C)C[C@@H](C)C[C@@H]3C)[C@H](C)[C@H](O)[C@H]1C,,,Active
C[C@@H]1O[C@@H](O[C@H]2C[C@@H](O)[C@]3(CO)[C@H]4[C@H](O)C[C@]5(C)[C@@H](C6=CC(=O)OC6)CC[C@]5(O)[C@@H]4CC[C@]3(O)C2)[C@H](O)[C@H](O)[C@H]1O,Active,Active,
C[C@]12CC[C@H](O)C[C@H]1CC[C@@H]1[C@@H]2CC[C@]2(C)[C@@H](C3=CC(=O)OC3)CC[C@]12O,Active,Active,
CC[C@H]1CN2CCc3cc(OC)c(OC)cc3[C@@H]2C[C@@H]1C[C@H]1NCCc2cc(OC)c(OC)cc21,Active,Active,

# Reference: ChEMBL document CHEMBL1240335, “Integrating high-content screening and ligand-target prediction to identify mechanism of action” (Nat Chem Biol, 2008)
